Here are results for nine compounds from paper PMC11350598 (JACS Au, 2024).

Read-outs that look alike come from different tables or passages of the source. Marks after values point to notes of the source that are not given here.

Data set [1] relates to wild-type ModA/WtpA protein (AFE_1498). As to the kind of experiment: Metal binding in vitro by purified protein. Details: species or system A. ferrooxidans. The conditions noted are these: pH 1.8, 1:1 molar ratio. A digest of the protocol: (§1)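 Purified polyHis-tagged protein (Ni-NTA resin, then size exclusion chromatography; about 35 kDa on SDS-PAGE). It was incubated 1 h at pH 1.8 with a solution of one oxyanion: molybdate, tungstate, chromate or perrhenate. Binding efficiency was taken after the incubation. Error bars are one standard deviation, and p < 0.05 versus wild-type protein for the same metal.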

Data set [2] concerns mutant (G9C/A166C) ModA/WtpA protein. The data set is described as follows: Metal binding in vitro by purified protein. The conditions noted are these: pH 1.8, 1:1 molar ratio. Also on record: species or system A. ferrooxidans. The gist of the method:
as §1

In data set [3] the target is wild-type ModA/WtpA protein. The data set is described as follows: Quenching of intrinsic tryptophan fluorescence, Langmuir isotherm fit. Format: binding, A. ferrooxidans. As to conditions: read-out: dissociation constant, pH 1.8. The gist of the method:
(§2)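 Purified polyHis-tagged protein (Ni-NTA resin, then size exclusion chromatography) at a fixed amount, titrated at pH 1.8 with varying initial concentrations of molybdate, tungstate, chromate or perrhenate. Significance was p < 0.05 versus wild-type protein for the same metal.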

Another data set relates to mutant ModA/WtpA protein. The description is as above. Format: binding, A. ferrooxidans. As to conditions: pH 1.8; for Kd: read-out: dissociation constant, mutant protein. A digest of the protocol: as §2
Data set [4] relates to wild-type (AF) A. ferrooxidans cells. Format: cell-based. As to conditions: for binding capacity: 1 mM mixed metal solution, pH 1.8.
For data set [5], the system named is AFWP (engineered A. ferrooxidans overexpressing wild-type ModA/WtpA). The data set is described as follows: Metal binding by cells in synthetic metal solutions. Type of data set: cell-based. As to conditions: for binding capacity / fold higher binding capacity compared to wild-type cells: pH 1.8; for binding capacity to other oxyanion metals: Figure S6.
Data set [6] relates to AFMP (engineered A. ferrooxidans expressing mutant ModA/WtpA). The data set is described as above. Type of data set: cell-based. As to conditions: for binding capacity to other oxyanion metals: Figure S6.
Data set [7] relates to wild-type (AF) A. ferrooxidans cells. The data set is described as follows: Metal recovery from porphyry molybdenite processing concentrate. The conditions noted are these: for efficiency of recovery: diluted acidic wastewater from molybdenite processing, pH 1.6; for binding during reactions with process concentrate: data not shown. Type of data set: cell-based. A digest of the protocol:
(§3)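 Wild-type *A. ferrooxidans* and strains engineered to (over)express wild-type (AFWP) or mutant (AFMP) ModA/WtpA oxyanion-binding protein (AFE_1498) were each reacted with diluted acidic wastewater from the washing and extraction steps of porphyry molybdenite processing. The wastewater held molybdenum and rhenium as major components, at pH 1.6. Mo and Re recovery efficiency after binding was compared with wild-type cells.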

The next data set relates to AFWP cells. The description is as above. Type of data set: cell-based, A. ferrooxidans. The conditions noted are these: pH 1.6; for efficiency of recovery: diluted acidic wastewater from molybdenite processing. The gist of the method:
as §3

In the next data set the test system is AFMP cells. The description is as above. As to conditions: for efficiency of recovery: diluted acidic wastewater from molybdenite processing; for binding during reactions with process concentrate: data not shown. Format: cell-based, A. ferrooxidans. A digest of the protocol:
as §3

For data set [8] the following is noted: cited from earlier work.
Setting [9] is: 1 mM mixed metal solution, pH 1.8.
The mark [10] stands for this setting: 1 mM pure metal solution, pH 1.8.
Where [11] appears, read: diluted process concentrate, pH 1.6.

What is called pKa is the pH at which an ionisable group is half protonated.

Consider `[O]=[Mo](=[O])([O-])[O-]` [molybdate], for which the “binding efficiency (bound)” value in data set [1] and in data set [2] was “nearly all” each time. Besides, the Kd in data set [3] was found to be 320 ± 30 nM; at mutant ModA/WtpA protein, 150 ± 10 nM. The “fold lower Kd (higher affinity) of mutant protein than wild-type protein” value with mutant ModA/WtpA protein was found to be 2 fold. Also, the binding capacity is reported as 3.6 fg/cell in data set [4] (wild-type AF); 5.9 fg/cell in data set [5] (1 mM mixed metal solution); 18 fg/cell in data set [5] (1 mM pure metal solution); 8.4 fg/cell in [6] (setting [9]); 18 fg/cell in data set [6] (setting [10]). Further, the “fold higher binding capacity compared to wild-type cells” value in [5] (1 mM pure metal solution) and in data set [6] (setting [10]) was 1.4 fold in each case. Further, the results for the efficiency of recovery (in data set [7]; in the data set on AFWP cells; with AFMP cells (pH 1.6)) were 6.0 ± 0.1%, 12 ± 1% and 12 ± 1%, respectively. The “fold more recovered compared to wild-type AF cells” value in the data set with AFWP cells (diluted process concentrate) and with AFMP cells (setting [11]) was 2 fold in each case. The pKa in data set [8] (ref [4],[47]) is 3.8.

Regarding `[Fe+2]` [iron], the “binding efficiency (bound)” value turned out to be 1.7 ± 0.3% in data set [1] and 1.3 ± 0.5% in data set [2]. Also, the binding capacity in data set [4] (wild-type AF), in data set [5] (1 mM mixed metal solution) and in data set [6] (setting [9]) was 0.04 fg/cell each time.

`[O]=[Cr](=[O])([O-])[O-]` [chromate]: the “binding efficiency (bound)” value in data set [1] and in data set [2] was “nearly all” in each case. Besides, the Kd in data set [3] stood at 500 ± 110 nM; at mutant ModA/WtpA protein it was 480 ± 70 nM. The binding capacity in data set [4] (wild-type AF) is 0.03 fg/cell; in data set [5] (1 mM mixed metal solution), 0.06 fg/cell; in data set [5] (1 mM pure metal solution), 0.6 fg/cell; in data set [6] (setting [9]), 0.07 fg/cell; in [6] (setting [10]) it was 0.6 fg/cell. Also, the “fold higher binding capacity compared to wild-type cells” value in [5] (1 mM pure metal solution) and in data set [6] (setting [10]) was 1.3 fold in each case. Further, the pKa in data set [8] (ref [4],[47]) was 6.5.

Consider `[O]=[W](=[O])([O-])[O-]` [tungstate], for which the “binding efficiency (bound)” value in [1] and in [2] was “nearly all” each time. The Kd came to 490 ± 110 nM in data set [3] and 360 ± 60 nM at mutant ModA/WtpA protein. Further, the binding capacity in [5] (1 mM mixed metal solution) was 0.02 fg/cell; in [5] (1 mM pure metal solution), 0.23 fg/cell; in data set [6] (setting [9]) it was 0.04 fg/cell; in data set [6] (setting [10]) it was 0.24 fg/cell. Further, the “fold higher binding capacity compared to wild-type cells” value in [5] (1 mM pure metal solution) and in data set [6] (setting [10]) was 2 fold each time. Besides, in [8] (ref [4],[47]), the pKa was 6.7.

Turning to `[Se]` [selenium], the “binding during reactions with process concentrate” value (in data set [7]; with AFMP cells) was “nonspecific binding” throughout.

For the compound phosphate, the “binding capacity to other oxyanion metals” value in [4] (wild-type AF, Figure S6) is on record as “did not show significant binding capacity”; in data set [5], “did not show significant binding capacity”; in data set [6] it was “did not show significant binding capacity”.

As for `O=[As][O-].[Na+]` [arsenite], the “binding capacity to other oxyanion metals” value in data set [4], in data set [5] and in [6] was “did not show significant binding capacity” in each case.

Turning to `[O]=[Re](=[O])(=[O])[O-]` [perrhenate], the “binding efficiency (bound)” value in data set [1] came to 1.4%; in data set [2], 93%. Further, the values for the Kd (in data set [3]; at mutant ModA/WtpA protein) were 1000 ± 100 nM and 160 ± 30 nM, respectively. Besides, in the data set with mutant ModA/WtpA protein, the “fold lower Kd (higher affinity) of mutant protein than wild-type protein” value was 6 fold. In addition, the “fold higher binding capacity than wild-type AF and AFWP cells” value in data set [6] (setting [9]) worked out at 2.7 fold. In data set [6] (setting [10]), this compound gave a binding capacity of 1.3 fg/cell. Besides, the “fold higher binding capacity compared to AFWP cells” value in data set [6] (setting [10]) turned out to be 2 fold. In addition, the “fold higher binding capacity compared to wild-type cells” value in data set [6] (setting [10]) is reported as 5 fold. Further, the efficiency of recovery was 1.7 ± 0.1% in data set [7], 1.9 ± 0.2%*^,** with AFWP cells and 5.7 ± 0.1%*^,** in the data set on AFMP cells (pH 1.6). Moreover, the “fold more recovered than wild-type and AFWP cells” value with AFMP cells (setting [11]) amounted to 3 fold. In addition, the pKa in data set [8] (ref [47]) was −1.25.

In the case of `[As]` [arsenic], the “binding during reactions with process concentrate” value (in data set [7]; with AFMP cells) was “nonspecific binding” each time.
